Results taken from ChEMBL document CHEMBL1142071, “Coproduction of novel 16S rRNA methylase RmtD and metallo-beta-lactamase SPM-1 in a panresistant Pseudomonas aeruginosa isolate from Brazil” (2007).
Values after ≈ are worked out from the molar mass of the structure shown.

What was measured:
Assay type in all cases: functional
Pseudomonas aeruginosa = assay: Antimicrobial activity against Pseudomonas aeruginosa PA0905
Procedure, shortened: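 The clinical urine isolate was collected in 2005 in Sorocaba, Brazil. Aminoglycoside MICs were determined by CLSI agar dilution, with E. coli ATCC 25922 as the control strain. β-Lactam, ciprofloxacin and colistin MICs were determined by Etest.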

Escherichia coli [1] = assay: Antimicrobial activity against Escherichia coli XL1-Blue [pBluescript 2 SK(+)
Procedure, shortened: (§1)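 Aminoglycoside MICs were determined by CLSI agar dilution, with E. coli ATCC 25922 as the control strain. The host was E. coli XL1-Blue carrying pBluescript II SK(+), either as vector alone or as a ligated Sau3AI partial digest of the cloned resistance plasmid. Transformants were selected on LB agar with 50 μg/ml ampicillin plus 10 μg/ml amikacin.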

Escherichia coli [2] = assay: Antimicrobial activity against Escherichia coli XL1-Blue pPA95S29; procedure, shortened: as §1

SMILES | MIC (Pseudomonas aeruginosa) | MIC (Escherichia coli [1]) | MIC (Escherichia coli [2])
CN[C@@H]1[C@@H](O[C@H]2O[C@H](CO)[C@@H](N)[C@H](O)[C@H]2O)OC2C[C@@H](N)[C@@H](O[C@H]3[C@H](O)[C@@H](O)[C@H](N)C[C@@H]3N)OC2[C@@H]1O (some centres undefined) [APRAMYCIN] | 32 µg/mL (≈ 59.3 µM) | 2 µg/mL (≈ 3.71 µM) | 2 µg/mL (≈ 3.71 µM)
NC[C@@H]1O[C@H](O[C@H]2[C@@H](O)[C@H](O[C@@H]3[C@@H](O)[C@H](N)C[C@H](N)[C@H]3O[C@H]3O[C@H](CN)[C@@H](O)[C@H](O)[C@H]3N)O[C@@H]2CO)[C@H](N)[C@@H](O)[C@@H]1O [FRAMYCETIN] | 64 µg/mL (≈ 104 µM) | 0.12 µg/mL (≈ 0.195 µM) | 0.12 µg/mL (≈ 0.195 µM)
O=C(O)c1cn(C2CC2)c2cc(N3CCNCC3)c(F)cc2c1=O [CIPROFLOXACIN] | > 32 µg/mL |  | 
NCC[C@H](O)C(=O)N[C@@H]1C[C@H](N)[C@@H](O[C@H]2O[C@H](CN)[C@@H](O)[C@H](O)[C@H]2O)[C@H](O)[C@H]1O[C@H]1O[C@H](CO)[C@@H](O)[C@H](N)[C@H]1O [AMIKACIN] | > 256 µg/mL | 0.5 µg/mL (≈ 0.854 µM) | > 256 µg/mL
CN[C@@H]1[C@H](O[C@H]2[C@H](O[C@H]3[C@H](O)[C@@H](O)[C@H](N=C(N)N)[C@@H](O)[C@@H]3N=C(N)N)O[C@@H](C)[C@]2(O)C=O)O[C@@H](CO)[C@H](O)[C@H]1O [STREPTOMYCIN] | 128 µg/mL (≈ 220 µM) | 0.5 µg/mL (≈ 0.86 µM) | 1 µg/mL (≈ 1.72 µM)
C[C@@H](O)[C@H]1C(=O)N2C(C(=O)O)=C(SCCNC=N)C[C@H]12 [IMIPENEM ANHYDROUS] | > 32 µg/mL |  | 
C[C@@H](O)[C@H]1C(=O)N2C(C(=O)O)=C(S[C@@H]3CN[C@H](C(=O)N(C)C)C3)[C@H](C)[C@H]12 [MEROPENEM] | > 32 µg/mL |  | 
CO/N=C(\C(=O)N[C@@H]1C(=O)N2C(C(=O)[O-])=C(C[N+]3(C)CCCC3)CS[C@H]12)c1csc(N)n1 [CEFEPIME] | > 256 µg/mL |  | 
C[C@H]1[C@H](NC(=O)/C(=N\OC(C)(C)C(=O)O)c2csc(N)n2)C(=O)N1S(=O)(=O)O [AZTREONAM] | 8 µg/mL (≈ 18.4 µM) |  | 
NCC[C@H](O)C(=O)N[C@@H]1C[C@H](N)[C@@H](O[C@H]2O[C@H](CN)CC[C@H]2N)[C@H](O)[C@H]1O[C@H]1O[C@H](CO)[C@@H](O)[C@H](N)[C@H]1O [ARBEKACIN] | > 256 µg/mL | 0.25 µg/mL (≈ 0.452 µM) | > 256 µg/mL
CC(C)(O/N=C(\C(=O)N[C@@H]1C(=O)N2C(C(=O)[O-])=C(C[n+]3ccccc3)CS[C@H]12)c1csc(N)n1)C(=O)O [CEFTAZIDIME] | > 256 µg/mL |  | 
NC[C@H]1O[C@H](O[C@H]2[C@H](O)[C@@H](O[C@H]3O[C@H](CO)[C@@H](O)[C@H](N)[C@H]3O)[C@H](N)C[C@@H]2N)[C@H](N)C[C@@H]1O [TOBRAMYCIN] | 256 µg/mL (≈ 548 µM) | 0.06 µg/mL (≈ 0.128 µM) | 64 µg/mL (≈ 137 µM)
